Experimental data as given in paper PMC9435035 (ACS Omega, 2022).

How the values were obtained:
[1] = target: α-glucosidase (Saccharomyces cerevisiae, UniProt P53341); assay: α-glucosidase inhibitory activity; type: biochemical; settings: read-out: glucosidase inhibition IC50 ± SEM; mean ± SEM
[2] = test system: overnight fasted normal rats; assay: oral glucose tolerance test; type: in vivo, Wistar albino rats; settings: OGTT, glucose 3 g/kg oral, dose 0.5 mg/kg
[3] = body weight of STZ-induced diabetic rats; type: in vivo, Wistar albino rats; settings: 0.5 mg/kg
In short: (§1)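 Male Wistar albino rats (170–200 g, 8–10 weeks), fasted overnight, given STZ 50 mg/kg i.p. in 0.1 M citrate buffer, then 10% glucose for 3 days. Tail-vein glucose by glucometer at 72 h; >250 mg/dL counted as diabetic. Body weight and blood glucose on days 1, 7, 14, 21 and 28. Means ± SEM, one-way ANOVA with Dunnett's test.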

[4] = test system: streptozotocin-induced diabetic Wistar rats; assay: antidiabetic activity: blood glucose in STZ-induced diabetes; type: in vivo, Wistar albino rats; settings: 0.5 mg/kg p.o.
In short: as §1

[5] = test system: streptozotocin-induced diabetic Wistar rats; assay: lipid profile in streptozotocin-induced diabetes; type: in vivo, Wistar albino rats; settings: STZ-diabetic rats; 0.5 mg/kg for 28 days
In short: (§2)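 STZ-diabetic Wistar rats (n = 8 per group) received test compound at 10 or 20 mg/kg p.o., or glibenclamide 500 μg/kg p.o., once daily for 28 days; controls received vehicle. On day 28, rats were anesthetised with pentobarbital sodium (35 mg/kg) and blood was drawn by cardiac puncture. Serum ALP, SGPT, SGOT, LDL, HDL, TG, total cholesterol, creatinine and insulin were measured. Means ± SEM, one-way ANOVA with Dunnett's test.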

[6] = test system: streptozotocin-induced diabetic Wistar rats; assay: serum profile; type: in vivo, Wistar albino rats; settings: STZ-diabetic rats, 0.5 mg/kg for 28 days
In short: as §2

Sequence of α-glucosidase (P53341 whole entry): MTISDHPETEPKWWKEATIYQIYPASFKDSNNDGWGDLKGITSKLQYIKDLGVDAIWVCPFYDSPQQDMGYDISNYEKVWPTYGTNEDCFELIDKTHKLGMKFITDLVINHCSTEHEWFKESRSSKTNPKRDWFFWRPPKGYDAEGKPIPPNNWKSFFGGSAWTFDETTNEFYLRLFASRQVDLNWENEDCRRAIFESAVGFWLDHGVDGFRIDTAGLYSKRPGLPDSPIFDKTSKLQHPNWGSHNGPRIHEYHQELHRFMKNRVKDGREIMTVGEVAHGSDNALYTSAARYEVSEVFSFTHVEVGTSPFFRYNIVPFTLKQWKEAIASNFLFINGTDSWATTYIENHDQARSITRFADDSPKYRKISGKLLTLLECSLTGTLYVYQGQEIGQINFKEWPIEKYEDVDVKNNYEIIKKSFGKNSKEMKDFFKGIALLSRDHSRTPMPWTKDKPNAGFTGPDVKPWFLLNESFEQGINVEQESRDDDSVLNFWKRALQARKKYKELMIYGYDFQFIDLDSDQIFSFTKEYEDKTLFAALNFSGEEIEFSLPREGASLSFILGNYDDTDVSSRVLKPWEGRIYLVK

## 2-(3-Methoxy-4-propoxyphenyl)-4-(p-tolyl)-2,3-dihydrobenzo[b][1,5]thiazepine [5B]
[1]
  IC50: 6.28 ± 0.71 µM

## 2-(4-Butoxy-3-methoxyphenyl)-4-(p-tolyl)-2,3-dihydrobenzo[b][1,5]thiazepine [9B]
[1]
  IC50: 8.56 ± 0.59 µM

## 2-(4-Ethoxyphenyl)-4-(p-tolyl)-2,3-dihydrobenzo[b][1,5]thiazepine [8B]
[1]
  IC50: 9.44 ± 0.83 µM

## COc1ccc(Cl)cc1C(=O)NCCc1ccc(S(=O)(=O)NC(=O)NC2CCCCC2)cc1 [glibenclamide, reference compound]
[2]; 0 min
  blood glucose level, 0 min: 102.03 ± 4.22 mg/dL
[2]; 30 min
  blood glucose level, 30 min: 103.92 ± 5.01 mg/dL
[2]; 60 min
  blood glucose level, 60 min: 108.71 ± 4.21 mg/dL
[2]; 90 min
  blood glucose level, 90 min: 101.86 ± 4.21 mg/dL
[2]; 120 min
  blood glucose level, 120 min: 104.12 ± 4.67 mg/dL
[3]; day 1, in g (unit assumed)
  body weight, day 1: 187.4 ± 4.57
[3]; day 7, in g (unit assumed)
  body weight, day 7: 190.2 ± 3.98
[3]; day 14, in g (unit assumed)
  body weight, day 14: 177.1 ± 4.21
[3]; day 21, in g (unit assumed)
  body weight, day 21: 183.7 ± 4.33
[3]; day 28, in g (unit assumed)
  body weight, day 28: 185.1 ± 4.48
[4]; day 1
  blood glucose level, day 1: 352.28 ± 4.11 mg/dL
[4]; day 7
  blood glucose level, day 7: 231.12 ± 4.29 mg/dL
[4]; day 14
  blood glucose level, day 14: 151.43 ± 4.09 mg/dL
[4]; day 21
  blood glucose level, day 21: 118.87 ± 4.03 mg/dL
[4]; day 28
  blood glucose level, day 28: 101.68 ± 4.19 mg/dL
[5]
  HDL: 65.90 ± 2.71 mg/dL
  LDL: 96.12 ± 4.31 mg/dL
  TG: 105.43 ± 4.31 mg/dL
  total CH: 122.09 ± 4.89 mg/dL
[6]
  insulin level: 0.754 ± 0.33 ng/mL
  serum creatinine: 0.57 ± 0.23 mg/dL
[6]; serum
  (ALP) IU: 185.32 ± 5.71 IU
  (SGOT) IU: 20.68 ± 2.01 IU
  (SGPT) IU: 19.63 ± 2.11 IU
